This is an account of results in ChEMBL document CHEMBL1156469 (2007).

SMILES strings stand for the structures. Active and inactive are the calls of the source. The calls are words filed in the database; no cut-off is given here.

In one test the test system is Rattus norvegicus. The test is described as follows: Increase in serum BMP2 levels in ovariectomized Wistar rat at 10 mg/kg, po after 10 weeks by ELISA relative to sham operated control. It is filed as functional, organism-based. Also noted: dose 10 mg/kg. The method, boiled down: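 Ovariectomized rats given indicated doses or estrogen by oral feeding; serum BMP-2 by ELISA 10 weeks after surgery; compared with sham-operated group; n = 8/group, means ± S.D.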

Test [1] is described as follows: Reversal of increase in BMP2 expression in mouse MC3T3-E1 cells expressing pBMP2/mSp1 mutant at 1 uM after 4 hrs by luciferase method. The test is classed as functional, cell-based.
Test [2] is described as follows: Reversal of induction of BMP2 expression in mouse MC3T3-E1 cells at 1 uM by Western blot in presence of ICI-182780. The test is classed as functional, cell-based.
The subject of test [3] is MC3T3-E1. Kind of test: Reversal of induction in nuclear translocation of ERalpha in mouse MC3T3-E1 cells at 1 uM in presence of PP2. The test is classed as functional, cell-based. The method, boiled down:
(§1)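 Src phosphorylation, ERα nuclear translocation and BMP-2 protein analysed by Western blot with ECL detection. Three independent experiments.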

The test system of test [4] is Osteoblast. The test is described as follows: Effect on vascular endothelial growth factor A gene expression in rat primary osteoblast cells assessed as expression ratio of treated to untreated control by microarray analysis. The test is classed as functional. The method, boiled down: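 GEArray Q series Mouse Osteogenesis cDNA array profiling osteogenic-differentiation genes in treated versus vehicle-treated primary osteoblasts.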

The subject of test [5] is MC3T3-E1. The test is described as follows: Reversal of increase in ER.DNA complex in mouse MC3T3-E1 cells transfected with dominant-negative mutant Src expression vector at 1 uM by RT-PCR. It is filed as functional, cell-based. The method, boiled down:
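BMP-2 promoter quantified by real-time PCR (45 cycles, 61 °C anneal), reported as IP-to-input Ct ratio. DN-Src by 3 μg vector, PP2 at 10 μM; ICI182780 and tamoxifen at indicated concentrations.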

Test [6] deals with Proto-oncogene tyrosine-protein kinase Src (Mus musculus) (UniProt P05480). The test is described as follows: Reversal of increase in Src kinase phosphorylation in mouse MC3T3-E1 cells at 1 uM in presence of PP2. The test is classed as cell-based. The method, boiled down: as §1
Chain of Proto-oncogene tyrosine-protein kinase Src (Mus musculus) (P05480 2-535 limits assumed): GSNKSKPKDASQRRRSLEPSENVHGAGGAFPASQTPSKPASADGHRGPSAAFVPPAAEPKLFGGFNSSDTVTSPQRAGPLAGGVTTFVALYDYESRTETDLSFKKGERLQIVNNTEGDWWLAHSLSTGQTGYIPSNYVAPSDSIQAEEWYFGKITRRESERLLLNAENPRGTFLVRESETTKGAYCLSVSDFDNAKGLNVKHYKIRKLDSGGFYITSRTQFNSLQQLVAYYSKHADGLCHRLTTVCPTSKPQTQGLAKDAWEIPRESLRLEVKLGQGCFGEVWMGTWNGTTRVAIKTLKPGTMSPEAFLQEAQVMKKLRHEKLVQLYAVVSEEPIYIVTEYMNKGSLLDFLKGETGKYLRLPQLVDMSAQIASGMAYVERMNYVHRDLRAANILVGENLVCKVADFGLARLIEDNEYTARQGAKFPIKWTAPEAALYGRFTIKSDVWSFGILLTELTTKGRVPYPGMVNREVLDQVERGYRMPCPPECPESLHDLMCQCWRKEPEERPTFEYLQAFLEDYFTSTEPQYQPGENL
Test [7] addresses T1, Estrogen receptor (Mus musculus) (UniProt P19785).
T1 sequence (whole entry): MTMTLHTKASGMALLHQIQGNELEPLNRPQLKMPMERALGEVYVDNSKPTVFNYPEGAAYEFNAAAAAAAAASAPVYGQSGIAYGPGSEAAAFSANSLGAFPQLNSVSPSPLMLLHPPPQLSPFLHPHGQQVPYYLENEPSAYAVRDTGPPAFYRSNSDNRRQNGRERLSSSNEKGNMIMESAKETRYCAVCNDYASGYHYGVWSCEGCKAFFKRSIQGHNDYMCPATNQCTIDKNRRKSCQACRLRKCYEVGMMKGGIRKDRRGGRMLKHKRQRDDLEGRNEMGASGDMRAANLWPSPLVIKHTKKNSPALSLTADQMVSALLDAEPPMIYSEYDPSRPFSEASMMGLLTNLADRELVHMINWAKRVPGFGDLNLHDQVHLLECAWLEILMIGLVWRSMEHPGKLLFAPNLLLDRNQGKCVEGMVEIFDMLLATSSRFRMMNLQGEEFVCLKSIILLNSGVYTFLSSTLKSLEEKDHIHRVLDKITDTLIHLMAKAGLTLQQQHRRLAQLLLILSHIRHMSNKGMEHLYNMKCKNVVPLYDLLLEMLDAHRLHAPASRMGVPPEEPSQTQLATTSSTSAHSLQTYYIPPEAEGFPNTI
The test is described as follows: Reversal of increase in DNA-binding activity of ERalpha in nuclear extracts of mouse MC3T3-E1 cells transfected with dominant-negative mutant Src expression vector by electrophoretic mobility shift assays. The test is classed as cell-based. The method, boiled down:
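Nuclear extracts of MC3T3-E1 cells. ER-binding probe [α-32P]dCTP end-labeled, 20-min binding at room temperature, 5-fold unlabeled competitor where used. Complexes resolved on 5% nondenaturing PAGE in Tris-borate-EDTA pH 8.3, then autoradiography.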

For test [8], the system named is MC3T3-E1. The test is described as follows: Reversal of increase in ER.DNA complex in mouse MC3T3-E1 cells expressing small interfering RNA for FOXA1 protein at 1 uM by RT-PCR. It is filed as functional, cell-based.
The test system of test [9] is MDA-MB-231. The test is described as follows: Reversal of inhibition in anchorage-independent colony formation of human MDA-MB-231 cells transfected with FOXO3a-specific small interfering RNA by soft agar colony forming assay. The test is classed as functional, cell-based.
Test [10] concerns MDA-MB-231. The test is described as follows: Enhancement of FOXO3a nuclear accumulation in human MDA-MB-231 cells transfected with dominant negative Akt mutant. It is filed as functional, cell-based. The method, boiled down: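 MDA-MB-231 cells transfected with vector, constitutively active Akt or dominant negative Akt, treated ± compound; analyzed by Western blotting and BMP-2 promoter luciferase activity.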

The next test concerns T47D. Kind of test: Antiproliferative activity against human T47D cells at 1 uM by flow cytometry. It is filed as functional, cell-based. The method, boiled down: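 Proliferation was measured by DNA flow cytometry. Incubations were run in triplicate across three separate experiments, and values are means ± S.D.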
Test [11] has as its system MC3T3-E1. Kind of test: Increase in BMP2 expression in mouse MC3T3-E1 cells expressing pBMP2delta3 mutant at 1 uM after 4 hrs by luciferase method relative to control. It is filed as functional, cell-based. The method, boiled down:
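MC3T3-E1 cells transfected with BMP-2 promoter–luciferase constructs (full promoter or deletions), treated with 1 μm or vehicle for 4 h; Dual-Luciferase assay; means ± S.D.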

The test system of test [12] is MG-63. The test is described as follows: Increase in proliferation of human MG63 cells at 0.1 to 10 uM after 24 hr by flow cytometry. The test is classed as functional, cell-based.
A short description of test [13]: Reversal of increase in pBMP2 expression in mouse MC3T3-E1 cells transfected with dominant-negative mutant Src expression vector at 1 uM by luciferase method. It is filed as functional, cell-based. The method, boiled down:
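BMP-2 promoter activity measured by dual-luciferase assay and expressed relative to the untreated vector control.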

For test [14], the system named is MC3T3-E1. Kind of test: Increase in osteocalcin levels in mouse MC3T3-E1 cells at 1 uM after 72 hrs by ELISA. The test is classed as functional, cell-based. The method, boiled down:
(§2)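 Cells treated with 1 μm for 72 h; osteocalcin or osteopontin in culture medium by sandwich ELISA, HRP-streptavidin/TMB, 450 nm; percent change versus untreated control.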

Test [15] deals with Osteoblast. Kind of test: Increase in osteocalcin levels in rat primary osteoblast cells at 1 uM after 72 hrs by ELISA. It is filed as functional, cell-based. The method, boiled down: as §2
The subject of test [16] is MG-63. Kind of test: Increase in osteopontin levels in human MG63 cells at 1 uM after 72 hrs by ELISA. The test is classed as functional, cell-based. The method, boiled down:
as §2

The subject of another test is MCF7. The test is described as follows: Antitumor activity against human MCF7 cells xenografted in SCID mouse orthotropic model assessed as inhibition of 17beta estradiol-induced tumor formation at 10 mg/kg for 2 days. It is filed as functional. Also noted: scale not given: the % may be the effect or the level left. The method, boiled down:
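Tumor cells were inoculated orthotopically into the mammary fat pad of 6-week-old female SCID mice. […] Tumor volume was calculated as LW2/2. Tumor formation was scored as mice with tumors per total (20 per group), and tumor weight as mean ± S.D. Groups were compared by one-way ANOVA with LSD post-hoc comparisons.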

In test [17] the test system is Osteoblast. The test is described as follows: Effect on histone H1 gene expression in rat primary osteoblast cells assessed as expression ratio of treated to untreated control by microarray analysis. The test is classed as functional. The method, boiled down:
(§3)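 Resveratrol-treated and vehicle-treated primary osteoblasts were profiled on a mouse osteogenesis-focused cDNA array (GEArray Q series) built to track gene expression during osteogenic differentiation. Each gene's signal in treated cells was expressed as a ratio to untreated control.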

Test [18] deals with Osteoblast. Kind of test: Effect on integrin alpha V gene expression in rat primary osteoblast cells assessed as expression ratio of treated to untreated control by microarray analysis. The test is classed as functional. The method, boiled down: as §3
In test [19] the test system is Osteoblast. Kind of test: Effect on matrix metalloprotease 9 gene expression in rat primary osteoblast cells assessed as expression ratio of treated to untreated control by microarray analysis. The test is classed as functional. The method, boiled down:
as §3

For the molecule `Oc1ccc(/C=C/c2cc(O)cc(O)c2)cc1` [RESVERATROL], the result (in the test on Rattus norvegicus; in test [2]; with MC3T3-E1 [3]; in the test on MC3T3-E1 [5]; in [6]; in test [7]) was Active. The outcome (in the test with MC3T3-E1 [8]; in the test on MDA-MB-231 [9]; with MDA-MB-231 [10]; with T47D; in the test on MG-63 [12]; in [13]) was Active. Moreover, the outcome in the test on MC3T3-E1 [14], in the test on Osteoblast [15] and in the test with MG-63 [16] was Active. In addition, the outcome (in test [1]; with MC3T3-E1 [11]) was inactive. The Ratio is on record as 0.44 in the test with Osteoblast [4], 0.44 in the test with Osteoblast [17], 4.64 with Osteoblast [18] and 0.43 in the test on Osteoblast [19]. For the same molecule, the Activity in the test with MCF7 amounted to 40%.
